# Source: article PMC7317421 (Clinical Pharmacology in Drug Development, 2020)
# Where two headings read alike, the source gives them in different places.
# How the values were obtained:
# [1] = Plasma pharmacokinetics, single ascending oral doses after overnight fast; assay type: in vivo, human; settings: fasted, Part 1; for AUC0‐∞ / Cmax: arithmetic mean (SD); for t½: mean ± SD
# How it was run: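 Randomized, double‑blind, placebo‑controlled interleaving crossover in 2 cohorts of 8. Each cohort received 4 ascending single doses, ≥10 days apart, taken with water after a ≥10‑h overnight fast. Blood sampled up to 72 h postdose. Plasma was extracted by protein precipitation with a stable‑isotope internal standard and measured by LC‑MS/MS with calibration 2.00–1000 ng/mL (LLOQ 2.00 ng/mL). Noncompartmental parameters were summarized descriptively by dose.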
# [2] = assay type: in vivo, human; settings: for AUCtau / Cmax: mean (SD)
# [3] = assay type: in vivo, human; settings: for Median Tmax (range) / Cmax / t½: 100 mg single oral dose, Part 3; for Cmax: arithmetic mean (SD); for t½: mean ± SD
# hepatic DNL = experiment: Fructose-stimulated hepatic DNL inhibition; assay type: in vivo, human
# How it was run: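 Part 2, with baseline on day −6 and repeat on day 14 of dosing. On the evening/night before each challenge, subjects drank 4 doses of 70% D2O (60 mL each). Oral fructose 0.25 g/kg was then given every 30 min from 0 to 9.5 h, with dosing at 0 h. Body‑water deuterium was measured. Triglyceride‑palmitate was isolated from plasma by Folch extraction and TLC, and its methyl ester analysed by GC‑pyrolysis isotope‑ratio MS. Basal‑adjusted % newly made palmitate and AUEC10 were calculated.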
# [4] = Safety and tolerability: adverse events, vital signs, ECG; assay type: in vivo, human
# How it was run: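 Observed and self‑reported AEs, clinically significant physical‑exam changes and abnormal laboratory results were recorded. Vital signs and 12‑lead ECGs were monitored throughout. In Part 2, AEs were tallied separately for drug alone (days 1‑13) and for the periods with fructose/D2O. The safety set was everyone receiving ≥1 dose of study drug or fructose/D2O. Data were reviewed on an ongoing basis and summarized descriptively.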
# [5] = Fasting and postprandial serum triglycerides and fasting lipids; assay type: in vivo, human
# How it was run: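 Part 2, randomized 4:1 to drug or placebo with food, once daily or every 12 hours on days 1‑14. Fasting lipids were sampled after overnight fasts over 16 days. Total cholesterol, direct LDL and HDL were run on an automated chemistry analyzer. Postprandial triglycerides: 12 serial samples over 24 h on days 0 and 12. AUEC by trapezoid rule, averaged as AUEC24/24 when first, last and ≥75% of samples were available. Baseline was the mean of 0‑h values on days 0‑1.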
# [6] = Platelet count and mean platelet volume; assay type: in vivo, human
# [7] = rats; cited from earlier work
# [8] = monkeys; cited from earlier work
# [9] = humans; cited from earlier work
# [10] = 100 mg single dose, high‐fat meal vs fasted
# [11] = 100 mg every 12 hours, same withdrawn subject
compound,measurement,setting,value
COc1cc(C(=O)N2CCC3(CC2)CC(=O)c2c(cnn2C(C)C)C3)cc(-c2ccc(C(=O)O)cc2)n1 [PF‐05221304],Median Tmax (range),[1]; 1 mg single oral dose,2.0 (1.0‐3.0) h
same,AUC0‐∞,[1]; 1 mg single oral dose,670.5 (182.2) ng·h/mL
same,Cmax,[1]; 1 mg single oral dose,48.3 (8.2) ng/mL
same,t½,[1]; 1 mg single oral dose,13.6 ± 3.4 h
same,Median Tmax (range),[1]; 3 mg single oral dose,2.5 (1.1‐4.0) h
same,AUC0‐∞,[1]; 3 mg single oral dose,2508 (476.0) ng·h/mL
same,Cmax,[1]; 3 mg single oral dose,177.0 (46.3) ng/mL
same,t½,[1]; 3 mg single oral dose,13.5 ± 3.5 h
same,Median Tmax (range),[1]; 10 mg single oral dose,3.0 (1.0‐5.0) h
same,AUC0‐∞,[1]; 10 mg single oral dose,8603 (1603.8) ng·h/mL
same,Cmax,[1]; 10 mg single oral dose,608.5 (134.0) ng/mL
same,t½,[1]; 10 mg single oral dose,18.3 ± 2.3 h
same,Median Tmax (range),[1]; 30 mg single oral dose,2.0 (0.5‐4.0) h
same,Cmax,[1]; 30 mg single oral dose,2008 (421.7) ng/mL
same,t½,[1]; 30 mg single oral dose,17.6 ± 2.6 h
same,Median Tmax (range),[1]; 100 mg single oral dose,2.0 (1.0‐4.0) h
same,Cmax,[1]; 100 mg single oral dose,7435 (1904.5) ng/mL
same,t½,[1]; 100 mg single oral dose,16.0 ± 3.6 h
same,Median Tmax (range),[1]; 200 mg single oral dose,2.0 (0.5‐4.0) h
same,t½,[1]; 200 mg single oral dose,15.3 ± 3.4 h
same,Median Tmax (range),[1]; 240 mg single oral dose,1.5 (1.0‐4.0) h
same,t½,[1]; 240 mg single oral dose,15.2 ± 2.8 h
same,Median Tmax (range),"[2]; Day 1, 1 mg every 12 hours",3.0 (3.0‐5.0) h
same,AUCtau,"[2]; Day 1, 1 mg every 12 hours",384.5 (71.1) ng·h/mL
same,Cmax,"[2]; Day 1, 1 mg every 12 hours",54.4 (9.0) ng/mL
same,Median Tmax (range),"[2]; Day 1, 3 mg every 12 hours",5.0 (2.0‐6.0) h
same,AUCtau,"[2]; Day 1, 3 mg every 12 hours",1038 (131.4) ng·h/mL
same,Cmax,"[2]; Day 1, 3 mg every 12 hours",142.7 (21.2) ng/mL
same,Median Tmax (range),"[2]; Day 1, 10 mg every 12 hours",3.5 (1.0‐5.0) h
same,AUCtau,"[2]; Day 1, 10 mg every 12 hours",3811 (767.3) ng·h/mL
same,Cmax,"[2]; Day 1, 10 mg every 12 hours",584.6 (91.2) ng/mL
same,Median Tmax (range),"[2]; Day 1, 30 mg every 12 hours",5.0 (3.0‐5.0) h
same,Cmax,"[2]; Day 1, 30 mg every 12 hours",1689 (256.7) ng/mL
same,Median Tmax (range),"[2]; Day 1, 40 mg once daily",4.0 (2.0‐8.0) h
same,Cmax,"[2]; Day 1, 40 mg once daily",1986 (591.8) ng/mL
same,Median Tmax (range),"[2]; Day 1, 100 mg every 12 hours",3.5 (0.5‐5.0) h
same,Cmax,"[2]; Day 1, 100 mg every 12 hours",6831 (1388.6) ng/mL
same,Median Tmax (range),"[2]; Day 1, 100 mg once daily",4.0 (2.0‐6.0) h
same,Cmax,"[2]; Day 1, 100 mg once daily",5965 (1252.2) ng/mL
same,Median Tmax (range),"[2]; Day 7, 1 mg every 12 hours",3.0 (2.0‐5.0) h
same,AUCtau,"[2]; Day 7, 1 mg every 12 hours",760.4 (202.4) ng·h/mL
same,Cmax,"[2]; Day 7, 1 mg every 12 hours",91.4 (19.3) ng/mL
same,Median Tmax (range),"[2]; Day 7, 3 mg every 12 hours",5.0 (3.0‐5.1) h
same,AUCtau,"[2]; Day 7, 3 mg every 12 hours",2264 (484.8) ng·h/mL
same,Cmax,"[2]; Day 7, 3 mg every 12 hours",283.1 (49.1) ng/mL
same,Median Tmax (range),"[2]; Day 7, 10 mg every 12 hours",5.0 (5.0‐6.0) h
same,AUCtau,"[2]; Day 7, 10 mg every 12 hours",8334 (2131.6) ng·h/mL
same,Cmax,"[2]; Day 7, 10 mg every 12 hours",1009 (215.9) ng/mL
same,Median Tmax (range),"[2]; Day 7, 30 mg every 12 hours",5.0 (3.0‐6.0) h
same,Cmax,"[2]; Day 7, 30 mg every 12 hours",3229 (741.0) ng/mL
same,Median Tmax (range),"[2]; Day 7, 40 mg once daily",4.0 (3.0‐6.0) h
same,Cmax,"[2]; Day 7, 40 mg once daily",2654 (674.6) ng/mL
same,Median Tmax (range),"[2]; Day 7, 100 mg every 12 hours",3.5 (3.0‐5.0) h
same,Median Tmax (range),"[2]; Day 7, 100 mg once daily",4.0 (2.0‐6.0) h
same,Cmax,"[2]; Day 7, 100 mg once daily",7894 (1117.5) ng/mL
same,excreted in urine as unchanged drug over the dosing interval (Aeτ),"[2]; day 7, Part 2",Less than 1%
same,accumulation for AUCtau,[2]; every‐12‐hour dosing,approximately 2 fold
same,median Tmax,[2]; multiple oral doses 1‐100 mg every 12 hours and 40‐100 mg once daily with food,3 to 5 h
same,accumulation for AUCtau,[2]; once‐daily dosing,approximately 1.5 fold
same,steady state achieved (trough concentrations),"[2]; repeated dosing, Part 2",≤ 7 days
same,Geometric mean AUC0‐∞,"[3]; 100 mg single dose, fasted",79 320 ng·h/mL
same,geometric mean Cmax,"[3]; 100 mg single dose, fasted, CV% 25%",7479 ng/mL
same,Geometric mean AUC0‐∞,"[3]; 100 mg single dose, fed",72 360 ng·h/mL
same,geometric mean Cmax,"[3]; 100 mg single dose, fed, CV% 41%",5592 ng/mL
same,decrease of AUC0‐∞ with food,[3]; [10],~9%
same,plasma Cmax reduction with food,[3]; [10],25%
same,Median Tmax (range),[3]; fasted state,2.5 (1.0‐3.0) h
same,Cmax,[3]; fasted state,7671 (1699.8) ng/mL
same,t½,[3]; fasted state,12.3 ± 2.0 h
same,Median Tmax (range),[3]; fed state,5.0 (2.0‐8.0) h
same,Cmax,[3]; fed state,5947 (1982.1) ng/mL
same,t½,[3]; fed state,13.2 ± 3.5 h
same,"Adjusted % inhibition of newly made triglyceride‐palmitate (DNL), AUEC10","hepatic DNL; 10 mg Q12H, day 14 vs baseline (day −6)",80.0%
same,hepatic DNL inhibition over a 10‐hour period postdose,hepatic DNL; doses <40 mg/day,≤ 80%
same,"inhibition of DNL (AUEC of newly made triglyceride‐palmitate), near‐maximal","hepatic DNL; doses ≥40 mg/day, 14 days",> 90%
same,subjects with AEs,"[4]; Part 1 (single doses, PF‐05221304 or placebo periods)",5 subjects
same,subjects with AEs,[4]; Part 3 (100 mg single dose fed/fasted),3 subjects
same,vital signs or cardiac conduction intervals (12‐lead ECG),[4]; all parts,no clinically significant changes
same,tolerability,"[4]; single 1‐240 mg, repeated 2‐200 mg daily",well tolerated at all doses
same,maximum tolerated dose,"[4]; up to 240 mg single, 200 mg/day repeated",not identified
same,elevated fasting serum triglyceride levels (1 subject),[5]; [11],2.1 fold
same,elevated postprandial serum triglyceride levels (1 subject),[5]; [11],2.6 fold
same,fasting and postprandial serum triglyceride levels,[5]; repeated daily doses ≥40 mg/day,increased
same,"maximum decline from day 0 in platelet count (1 subject, moderate AE)","[6]; 100 mg every 12 hours, day 13 + 24 hours, one person",53 000 /µL
same,platelet volume,[6]; doses ≥20 mg/day administered every 12 hours,increases in platelet volume
same,platelet count,[6]; repeated doses ≤40 mg/day,No change in platelet count
same,platelet count,[6]; repeated dosing ≥60 mg/day,gradual decline in platelet count from day 7 onward
same,lowest platelet count observed,"[6]; repeated dosing, Part 2",≥ 100 000 /µL
same,platelet count,"[6]; single doses, 1‐ to 240‐mg dose range",did not change
same,asymmetric hepatic distribution,[7],≥ 100 fold
same,asymmetric hepatic distribution,[8],≥ 100 fold
Cc1nc2ccc(C(=O)N3CCC4(CC3)CC(=O)c3c(cnn3C(C)C)C4)cc2[nH]1 [PF‐05175157],platelet count,[9],decreased platelet count
